Reference: ChEMBL document CHEMBL4814044, “Design and synthesis, biological evaluation of bis-(1,2,3- and 1,2,4)-triazole derivatives as potential antimicrobial and antifungal agents” (2021)

Experiments:
Assay type in all cases: functional
[1] = tested on: Saccharomyces cerevisiae; assay: Antifungal activity against Saccharomyces cerevisiae MTCC 1344 assessed as zone of inhibition at 48 uM incubated for 2 days by cross streak plate method; conditions: MTCC 1344, 48 h, time 2 day, read-out: IZ
In short: (§1)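 S. cerevisiae MTCC 1344 cultures were incubated for 2 days at 37 °C and then tested by the cross streak plate method.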

[2] = tested on: Saccharomyces cerevisiae; assay: Antifungal activity against Saccharomyces cerevisiae MTCC 1344 assessed as zone of inhibition at 36 uM incubated for 2 days by cross streak plate method; conditions: MTCC 1344, 48 h, time 2 day, read-out: IZ; in short: as §1
[3] = tested on: Aspergillus niger; assay: Antifungal activity against Aspergillus niger MTCC 404 assessed as zone of inhibition at 36 uM incubated for 2 days by cross streak plate method; conditions: MTCC 404, 48 h, time 2 day, read-out: IZ
In short: (§2)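 Fungal strain (A. niger MTCC 404 or S. cerevisiae MTCC 1344) was incubated with the compound for 2 days at 37 °C. Growth inhibition was then assessed by the cross streak plate method.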

[4] = tested on: Saccharomyces cerevisiae; assay: Antifungal activity against Saccharomyces cerevisiae MTCC 1344 assessed as zone of inhibition at 24 uM incubated for 2 days by cross streak plate method; conditions: MTCC 1344, 48 h, time 2 day, read-out: IZ; in short: as §2
[5] = tested on: Aspergillus niger; assay: Antifungal activity against Aspergillus niger MTCC 404 assessed as zone of inhibition at 24 uM incubated for 2 days by cross streak plate method; conditions: MTCC 404, 48 h, time 2 day, read-out: IZ; in short: as §2
[6] = tested on: Aspergillus niger; assay: Antifungal activity against Aspergillus niger MTCC 404 assessed as zone of inhibition at 48 uM incubated for 2 days by cross streak plate method; conditions: MTCC 404, 48 h, time 2 day, read-out: IZ; in short: as §2

SMILES: Clc1ccc(COC(Cn2ccnc2)c2ccc(Cl)cc2Cl)c(Cl)c1 (stereo unspecified) [MICONAZOLE]
- zone of inhibition at 48 µM [1]: 12 mm
- zone of inhibition at 36 µM [2]: 9 mm
- zone of inhibition at 36 µM [3]: 10 mm
- zone of inhibition at 24 µM [4]: 8 mm
- zone of inhibition at 24 µM [5]: 8 mm
- zone of inhibition at 48 µM [6]: 12 mm
